ChEMBL document CHEMBL1131141, “Novel 1,1,3-trioxo-2H,4H-thieno[3,4-e][1,2,4]thiadiazine derivatives as non-nucleoside reverse transcriptase inhibitors that inhibit human immunodeficiency virus type 1 replication” (J Med Chem, 1998)
pEC50: −log10 of the molar value.

Columns and labels:
MT4 [1] = experiment: Dose required to reduce the viability of mock-infected cells by 50%, determined by MTT method.; assay type: functional; conditions: Homo sapiens
Summary of the method: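 Mock-infected MT-4 cells; value is the dose lowering cell viability by 50%, read out by MTT assay. Mean of at least two separate experiments.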

[2] = tested on: Human immunodeficiency virus 1; experiment: Selectivity index was measured as the ratio of CC50(HIV-1) to that of EC50(HIV-1); SI Selectivity Index; assay type: functional
MT4 [3] = experiment: Dose required to achieve 50% protection of MT-4 cells from HIV-1(IIIB) induced cytopathogenicity, determined by […] method.; assay type: functional, cell-based; conditions: Homo sapiens
Summary of the method: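 MT-4 cells infected with HIV-1(IIIB); value is the dose giving 50% protection against virus-induced cytopathogenicity, read out by MTT viability assay. Mean of at least two separate experiments.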

[4] = Selectivity index was measured as the ratio of CC50(HIV-1) to that of EC50(HIV-1); assay type: functional

Structure (SMILES) | CC50 (MT4 [1]) [µM] | SI [2] | pEC50 (MT4 [3]) | SI [4]
O=C1N(Cc2ccccc2)c2cc(Cl)sc2S(=O)(=O)N1Cc1ccccc1 | > 119 | >26 | 5.35 | –
N#CCN1C(=O)N(CCc2ccccc2)S(=O)(=O)c2cscc21 | 40.3 | 11 | 5.44 | –
O=C1N(Cc2ccc(Cl)cc2)c2cscc2S(=O)(=O)N1Cc1ccccc1 | 18.6 | 13 | 5.85 | –
O=C1N(Cc2ccccc2)c2cscc2S(=O)(=O)N1Cc1ccccc1 | > 650 | >296 | 5.66 | –
N#CCN1C(=O)N(Cc2cccc(F)c2)S(=O)(=O)c2cscc21 | 93.6 | 1872 | 7.30 | –
CN1C(=O)N(Cc2ccccc2Cl)S(=O)(=O)c2cscc21 | 446 | <1 | < 3.35 | –
O=C1N(Cc2ccccc2Cl)c2cscc2S(=O)(=O)N1Cc1ccccc1 | > 119 | >1190 | 7.00 | –
CN1C(=O)N(Cc2ccccc2)S(=O)(=O)c2cscc21 | 528 | 196 | 5.57 | –
N#CCN1C(=O)N(Cc2ccccc2)S(=O)(=O)c2sc(Cl)cc21 | 152 | 6 | 4.61 | –
CCN1C(=O)N(CCc2ccccc2)S(=O)(=O)c2cscc21 | 330 | 38 | 5.07 | –
N#CCN1C(=O)N(Cc2cccc(Br)c2)S(=O)(=O)c2cscc21 | 68.6 | 762 | 7.05 | –
O=C1N(Cc2cccc(Cl)c2)c2cscc2S(=O)(=O)N1Cc1ccccc1 | > 119 | >149 | 6.10 | –
CCN1C(=O)N(Cc2ccccc2)S(=O)(=O)c2ccsc21 | 374 | 18 | 4.69 | –
O=C1N(Cc2ccccc2)c2cscc2S(=O)(=O)N1CCc1ccccc1 | 226 | 21 | 4.96 | –
CN1C(=O)N(Cc2cccc(Cl)c2)S(=O)(=O)c2cscc21 | > 729 | >96 | 5.12 | –
CN1C(=O)N(Cc2c(Cl)cccc2Cl)S(=O)(=O)c2cscc21 | 528 | <1 | < 3.28 | –
CN1C(=O)N(Cc2ccccc2)S(=O)(=O)c2nn(C)cc21 | 498 | <1 | < 3.30 | –
N#CCN1C(=O)N(Cc2cccnc2)S(=O)(=O)c2cscc21 | > 150 | >750 | 6.70 | –
C#CCN1C(=O)N(Cc2ccccc2)S(=O)(=O)c2cscc21 | > 376 | >376 | 6.00 | –
Cc1ccnc2c1NC(=O)c1cccnc1N2C1CC1 [NEVIRAPINE] | 683 | 22800 | 7.52 | –

Structure (SMILES) | CC50 (MT4 [1]) [µM] | SI [2] | pEC50 (MT4 [3]) | SI [4]
CCCN1C(=O)N(Cc2ccccc2)S(=O)(=O)c2ccsc21 | 403 | – | < 3.39 | –
CCN1C(=O)N(Cc2ccccc2Cl)S(=O)(=O)c2cscc21 | 605 | 83 | 5.14 | –
N#CCN1C(=O)N(Cc2cccc(Cl)c2)S(=O)(=O)c2cscc21 | > 340 | >3778 | 7.05 | –
CCN1C(=O)N(Cc2ccccc2)S(=O)(=O)c2cscc21 | > 775 | >310 | 5.60 | –
CCOC(=O)CN1C(=O)N(Cc2ccccc2)S(=O)(=O)c2cscc21 | 130 | 18 | 5.13 | –
CCN1C(=O)N(Cc2c(Cl)cccc2Cl)S(=O)(=O)c2cscc21 | 74.1 | <1 | < 4.13 | –
CCN1C(=O)N(Cc2ccccc2)S(=O)(=O)c2nn(C)cc21 | 321 | <1 | < 3.49 | –
O=C1N(Cc2ccccc2)c2cscc2S(=O)(=O)N1Cc1ccccn1 | 166 | 415 | 6.40 | –
N#CCN1C(=O)N(Cc2ccccc2)S(=O)(=O)c2cscc21 | 503 | 559 | 6.05 | –
O=C1N(Cc2ccccc2)c2sccc2S(=O)(=O)N1Cc1ccccc1 | > 650 | >78 | 5.08 | –
N#CCN1C(=O)N(Cc2ccccn2)S(=O)(=O)c2cscc21 | > 374 | >340 | 5.96 | –
CN1C(=O)N(Cc2ccc(Cl)cc2)S(=O)(=O)c2cscc21 | 417 | <1 | < 3.38 | –
N#CCN1C(=O)N(Cc2cc(F)cc(F)c2)S(=O)(=O)c2cscc21 | 102 | 340 | 6.52 | –
N#CCN1C(=O)N(Cc2ccccc2)S(=O)(=O)c2ccsc21 | 219 | 73 | 5.52 | –
CCN1C(=O)N(Cc2ccc(Cl)cc2)S(=O)(=O)c2cscc21 | 273 | <1 | < 3.56 | –
Cc1cn([C@H]2C[C@H](N=[N+]=[N-])[C@@H](CO)O2)c(=O)[nH]c1=O [ZIDOVUDINE] | 35.6 | – | 9.15 | 50600
CN1C(=O)N(Cc2ccccc2)S(=O)(=O)c2ccsc21 | > 811 | – | < 3.09 | –
C#CCN1C(=O)N(Cc2cccc(Cl)c2)S(=O)(=O)c2cscc21 | 65.7 | 657 | 7.00 | –
CCN1C(=O)N(Cc2cccc(Cl)c2)S(=O)(=O)c2cscc21 | > 701 | >334 | 5.68 | –
CCN1C(=O)N(Cc2ccccn2)S(=O)(=O)c2cscc21 | > 387 | >9 | 4.38 | –
